In the library only some 3% were active in any assay of this set; here they are far more common.
C2C12 statin – suppression of simvastatin myotoxicity | rescue of ATP level, % at 7.49 µM | C2C12 myotubes + simvastatin, ATP luminescence, 48 h; scaled: DMSO 0, geranylgeraniol control 100 | actives 0.78% (n = 330,000);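 active = mean ATP rescue above about 67%, or every replicate alone reaching that limit, limit read from the data, passing the limit was not always enough; inconclusive = no clear call, values can overlap the other calls; inactive = mean under the limit and some replicate under it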;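 also: myotubes were challenged with 10 µM simvastatin during compound exposure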
PGC1a acetyl inh – PGC1a acetylation modulation, inhibitor mode; U2OS PGC1a acetylation, AlphaScreen anti-acetyl-lysine; with virally co-expressed GCN5 acetyltransferase; inhibition, % at 15.6 µM; actives 0.17% (n = 350,000); AID 651687;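 active = every replicate shows inhibition of at least 40%; inconclusive = mean inhibition at least 40% but some replicate below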;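 also: 0% = neutral control wells and 100% = positive control wells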
rRNA inh HTS – selective bacterial rRNA inhibition in E. coli. E. coli WT GFP vs humanized-ribosome RFP mutants, fluorescence, 24 h; hits give low values; DMSO median 0, no signal -100. GFP signal change (wild-type ribosome), % (test concentration not listed). actives 1.6% (n = 350,000). AID 720706;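 active = significant combined selectivity score with lowered wild-type GFP, culture density cut under 30%, mutant RFP and density less affected; inactive = any of these conditions unmet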
S100A4 MyoIIA – inhibitors of human S100A4 binding to myosin IIA peptide | inhibition, % at 10.7 µM | actives 0.14% (n = 360,000) | S100A4/TAMRA-MyoIIA peptide fluorescence polarization | P26447;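 active = mean inhibition of at least 70% across replicates, with every replicate also reaching that level; inconclusive = mean inhibition reaches 70% but some replicates fall short; inactive = mean inhibition below 70%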
Target sequence (P26447 whole entry, looked up): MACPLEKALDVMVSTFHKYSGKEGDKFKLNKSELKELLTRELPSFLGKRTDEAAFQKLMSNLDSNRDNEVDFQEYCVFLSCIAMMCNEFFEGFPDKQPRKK
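assay system = human S100A4 monomer with TAMRA-labelled myosin IIA peptide | also added = labelled myosin peptide probe, 5 nM | incubation = 5 min between mix addition and reading | control set = DMSO and TFP controls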
Cneo AK release – Cryptococcus neoformans lysis via adenylate kinase release. AID 651654. lysis activity, % at 15 µM. actives 0.2% (n = 360,000). C. neoformans lysis, adenylate kinase release luminescence, 4 h; normalised: neutral wells 0, clomiphene wells 100;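 active = mean lysis activity across replicates of at least 80%, whatever share of replicates individually reach that level; inactive = mean lysis activity below 80%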
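Test system: log-phase Cryptococcus neoformans yeast cells. Input: 5 × 10^6 yeast cells/mL. Medium: fresh YPD growth medium. Doses: single dose. Incubation: static 4 h at 37 °C with compound, 1 h detection. Measured by: luminescent adenylate kinase detection reagent. Read-out: signal increase indicating cell lysis. Benchmarks: Clomiphene.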
SIRT5 block – inhibitors of human sirtuin-5 desuccinylase. Q9NXA8. Purified SirT5, succinyl-peptide AMC, trypsin-coupled fluorescence. inhibition, % at 15 µM. actives 1.1% (n = 330,000). AID 652115; in the data active = inhibition above about 15%; inconclusive = no clear call, values can overlap the other calls
Target sequence (Q9NXA8 whole entry, looked up): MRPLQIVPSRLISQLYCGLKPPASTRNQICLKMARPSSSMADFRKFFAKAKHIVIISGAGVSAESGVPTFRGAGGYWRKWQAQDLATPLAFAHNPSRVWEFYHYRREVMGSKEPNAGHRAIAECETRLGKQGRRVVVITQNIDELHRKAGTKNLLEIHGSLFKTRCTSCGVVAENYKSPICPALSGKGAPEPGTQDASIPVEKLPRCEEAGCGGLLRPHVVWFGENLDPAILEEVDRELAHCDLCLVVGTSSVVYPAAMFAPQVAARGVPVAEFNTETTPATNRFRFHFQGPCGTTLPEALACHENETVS
The depositor's hits bear a star; ? = inconclusive; · = no result shown.

SMILES	C2C12 statin	PGC1a acetyl inh	rRNA inh HTS	S100A4 MyoIIA	Cneo AK release	SIRT5 block
CCC(=O)Nc1cccc(-c2cc3ccccc3oc2=O)c1	·	·	·	-2	·	28*
O=C(NCCc1ccccc1)C1c2ccccc2C(=O)N1Cc1cccs1 (stereo not drawn)	-16	3	-2	-2	4	34*
O=C(CCCN1C(=O)/C(=C/c2ccc3c(c2)OCO3)SC1=S)Nc1cccc(C(=O)O)c1	7	5	-15	2	-8	3
COc1ccc(C)cc1NC(=O)C1CCCN1C(=O)OCc1ccccc1 (stereo not drawn)	132*	-18	·	·	-2	·
Cc1ccc(Cl)cc1N1CCN(S(=O)(=O)N2CCCCC2)CC1	·	-5	-28	1	·	-6
CCCC(CCC(=O)Nc1ccn(-c2ccccc2)n1)C(=O)O (stereo not drawn)	·	9	3	-1	·	-1
Cc1cc(Br)cc2c(C(=O)NCC3CCCO3)cc(-c3cccs3)nc12 (stereo not drawn)	·	0	-1	-3	-2	0
O=C1c2ccccc2C(=O)c2c1cccc2-n1nnc2ccccc21	·	2	17	-1	3	-4
N#Cc1cccc(-c2ccc([C@@H]3[C@H](CO)N4CCCCN(C(=O)Nc5cccc(F)c5)C[C@@H]34)cc2)c1	-185	-26	-58	-4	2	-5
COc1ccccc1C1CC(=O)Oc2cc(C)c(Br)c(C)c21 (stereo not drawn)	0	3	1	-6	-3	35*
C(=N\N(Cc1ccccc1)c1ccccc1)/c1cccnc1	·	·	-52	3	·	1
COc1cccc(C(=O)NC(=S)Nc2ccc(N3CCCC3)cc2)c1	-31	-2	·	·	45	·
COc1cc(C(=O)NCC2(N(C)C)CCCCC2)ccc1OCc1ccccc1	-56	20	4	-1	3	65*
O=C(C[C@H]1CC[C@@H](NC(=O)C2CCC2)[C@@H](CO)O1)NC1CCCCC1	-2	-1	2	1	-1	-2
CNC[C@@H]1Oc2ncccc2C(=O)N(C)C[C@H]1C	·	·	5	·	·	·
COC(=O)c1cc(NC(=O)Nc2cccc(Cl)c2)ccc1Cl	4	-13	-51*	1	-1	-2
COCC(=O)N1[C@H](CO)[C@@H](c2ccccc2)C12CN(C(=O)c1cccc(F)c1)C2	·	2	1	4	·	0
NNC(=O)c1ccc(COc2ccc3ccccc3c2)o1	·	·	-25*	-22	·	1
C[C@@H]1CN([C@H](C)CO)C(=O)Cc2cc(NS(=O)(=O)c3ccccc3)ccc2O[C@H]1CN(C)Cc1ccc(-c2ccccc2)cc1	57	7	2	7	0	15*
O=C1CN(S(=O)(=O)Cc2ccccc2)C[C@@H]2[C@H](c3ccc(C#Cc4ccccc4)cc3)[C@H](CO)N12	·	-9	7	6	·	1
O=C(O)C1C2CC3OC(=O)C1C3C2 (stereo not drawn)	4	62*	21	3	-2	0
O=C(Nc1cc(S(=O)(=O)N2CCOCC2)ccc1N1CCCC1)c1ccccc1F	-4	-7	13	0	-8	·
COc1ccc(C(=O)NCc2oc(-c3ccccc3)cc2C(=O)O)cc1	3	·	-24*	7	0	-1
O=c1cc2c(nn1Cc1ccc(F)cc1)-c1ccccc1CC2	·	·	-59	0	·	0
Fc1ccc(-c2nc3ccc(Cl)cn3c2Cc2cccc(F)c2)cc1	-5	-15	·	0	2	19*
SMILES	C2C12 statin	PGC1a acetyl inh	rRNA inh HTS	S100A4 MyoIIA	Cneo AK release	SIRT5 block
CC(C)CC#Cc1cnc2c(c1)C(=O)N([C@@H](C)CO)C[C@H](C)[C@H](CN(C)C(=O)c1ccc(F)cc1)O2	25	-5	3	2	0	0
C[C@H](CO)N1C[C@H](C)[C@H](CN(C)Cc2ccccc2)Oc2ncc(-c3ccc(F)cc3)cc2C1=O	9	-9	0	0	5	2
Cc1ccccc1S(=O)(=O)N1C[C@@H](O)COC[C@@H]2O[C@H](CC(=O)NCCc3ccccc3)CC[C@H]21	-14	0	2	13	4	-4
Cc1nonc1OCCN1CCN(c2ccc([N+](=O)[O-])cc2)CC1	·	·	-23*	-2	·	3
Cc1cc(N2CCN(C)CC2)nc2ccc(NC(=S)NCc3cccs3)cc12	·	-3	-23*	5	1	-4
CC(=O)c1cc(F)c(N2CCCC2)cc1C	101*	-7	·	·	1	·
C[C@@H]1CN([C@@H](C)CO)C(=O)c2cccc(NC(=O)Nc3ccc(C(F)(F)F)cc3)c2O[C@@H]1CN(C)Cc1ccc(C(=O)Nc2ccccc2N)cc1	·	-3	-6	-5	·	2
C[C@@H]1CN([C@H](C)CO)C(=O)c2cc(NC(=O)Nc3cccc4ccccc34)ccc2O[C@@H]1CN(C)C(=O)Nc1ccccc1	13	-2	1	9	103*	1
Brc1ccccc1C1Cc2nnccc2CN1 (stereo not drawn)	·	·	-36*	2	·	-3
COc1ccccc1/C=C\C(=O)NCC(=O)N/N=C/c1ccc(O)cc1O	·	-6	-29*	-1	1	-2
O=C(CC(=O)c1cccs1)c1ccncc1	4	-3	-22*	-3	-6	-1
Nc1nsc2ccccc12	120*	-44	3	3	-2	-4

Bioassay records deposited in PubChem BioAssay by Broad Institute.
